Data as given in ChEMBL document CHEMBL1221385, “Iminoheterocycles as gamma-secretase modulators” (Bioorg Med Chem Lett, 2010).
pIC50: −log10 of the molar value.

Experiments:
[1] = target: Gamma-secretase; experiment: Inhibition of gamma secretase-mediated amyloid beta42 production in HEK293 cells; type: cell-based, Homo sapiens
In short: (§1)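 HEK293 cells stably transfected with APP (Swedish plus London mutations, pcDNA3.1) treated with compound for 5 h; Aβ in conditioned medium read by MSD sandwich immunoassay: Aβ42 with TAG-G2-11/biotin-4G8, Aβ40 with TAG-G2-10/biotin-4G8, total Aβ with TAG-W02/biotin-4G8. IC50 from Aβ42; ratio is total Aβ over Aβ42.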

[2] = Selectivity ratio of total amyloid beta to amyloid beta 42; in short: as §1
[3] = test system: Brain; experiment: Drug level in rat brain at 30 mg/kg, po; details: in vivo, read-out: Drug uptake
[4] = AUC (0 to 6 hrs) in rat at 10 mg/kg, po; type: ADME, organism-based; set-up: time < 6 hr, dose 10 mg/kg, route oral; details: plasma
In short: (§2)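 Rats given a single 10 mg/kg oral dose. Plasma sampled over 0–6 h for AUC and Cmax, with the time of Cmax recorded. Brain level (ng/g) and brain:plasma concentration ratio taken at 6 h.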

[5] = test system: Rattus norvegicus; experiment: Reduction in amyloid beta 42 level in rat CSF at 30 mg/kg, po; set-up: scale not given: the % may be the effect or the level left
[6] = test system: Rattus norvegicus; experiment: Reduction in amyloid beta 42 level in rat CSF at 100 mg/kg, po; set-up: scale not given: the % may be the effect or the level left
[7] = Cmax in rat at 10 mg/kg, po after 2 hrs; type: ADME, organism-based; set-up: dose 10 mg/kg, route oral; details: in vivo; in short: as §2
[8] = Drug level in rat brain at 10 mg/kg, po after 6 hrs; type: ADME, organism-based; set-up: dose 10 mg/kg, route oral; details: read-out: Drug uptake; in short: as §2
[9] = Selectivity ratio of drug level in brain to plasma in rat at 10 mg/kg, po after 6 hrs; type: ADME, organism-based; set-up: dose 10 mg/kg, route oral; details: read-out: BPR; in short: as §2
[10] = test system: Plasma; experiment: Drug level in rat plasma at 30 mg/kg, po; details: in vivo
[11] = test system: Mus musculus; experiment: Reduction in amyloid beta 42 level in transgenic CRND8 mouse plasma at 30 mg/kg, po; type: functional; set-up: scale not given: the % may be the effect or the level left
In short: (§3)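 CRND8 transgenic mice dosed orally at 30 mg/kg. Plasma Aβ42 and total Aβ sampled 3 h after dosing.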

[12] = test system: Mus musculus; experiment: Reduction in amyloid beta 42 level in CRND8 transgenic mouse cortical at 30 mg/kg, po; type: functional; set-up: scale not given: the % may be the effect or the level left
[13] = test system: Mus musculus; experiment: Reduction in total amyloid beta level in CRND8 transgenic mouse plasma at 30 mg/kg, po; type: functional; set-up: scale not given: the % may be the effect or the level left; in short: as §3
[14] = AUC (0 to 6 hrs) in po dosed rat; type: ADME, organism-based; set-up: time < 6 hr, route oral; details: plasma; in short: as §2
[15] = test system: Rattus norvegicus; experiment: Reduction in amyloid beta 42 level in po dosed rat CSF; set-up: scale not given: the % may be the effect or the level left
[16] = Cmax in rat at 10 mg/kg, po after 1 hr; type: ADME, organism-based; set-up: dose 10 mg/kg, route oral; details: in vivo; in short: as §2

SMILES | pIC50 [1] | Ratio [2] | further results
COc1cc(/C=C2\N=C(NCCCO)N([C@H](C)c3ccc(F)cc3)C2=O)ccc1-n1cnc(C)c1 | 6.95 | 153 | 
COc1cc(/C=C2\N=C(NCCCO)N([C@@H](C)c3ccc(F)cc3)C2=O)ccc1-n1cnc(C)c1 | 6.79 | 141 | 
COc1cc(/C=C2\N=C3NCC(c4ccc(F)cc4)N3C2=O)ccc1-n1cnc(C)c1 (racemic) | 6.87 | 117 | 
CCN1CCC(c2ccc(F)cc2)N2C(=O)/C(=C/c3ccc(-n4cnc(C)c4)c(OC)c3)N=C12 (single isomer, unassigned; (+)) | 7.07 | 71 | 
CCCCNC1=N/C(=C\c2ccc(-n3cnc(C)c3)c(OC)c2)C(=O)N1[C@H](C)c1ccc(F)cc1 | 7.04 | 42 | 
CCNC1=N/C(=C\c2ccc(-n3cnc(C)c3)c(OC)c2)C(=O)N1[C@H](CO)c1ccc(F)cc1 | 7.04 | 200 | 
COc1cc(/C=C2\N=C(NC3CC3)N([C@@H](C)c3ccc(F)cc3)C2=O)ccc1-n1cnc(C)c1 | 6.54 | 136 | 
CCCCNC1=N/C(=C\c2ccc(-n3cnc(C)c3)c(OC)c2)C(=O)N1Cc1ccc(F)cc1 | 7.07 | 70 | concentration [3]: 5.9 µM; AUC(0-t) at 6 h [4]: 10 µM·h; Activity [5]: 10%; Activity [6]: 38%; Cmax [7]: 2.3 µM; concentration at 6 h [8]: 449 ng/g; Kp at 6 h [9]: 0.7; concentration [10]: 7.1 µM
COc1cc(/C=C2\N=C3NCCC(c4ccc(F)cc4)N3C2=O)ccc1-n1cnc(C)c1 (single isomer, unassigned; (+)) | 6.97 | 188 | 
COc1cc(/C=C2\N=C(NCCO)N([C@H](C)c3ccc(F)cc3)C2=O)ccc1-n1cnc(C)c1 | 7.20 | 27 | 
CCNC1=N/C(=C\c2ccc(-n3cnc(C)c3)c(OC)c2)C(=O)N1[C@H](C)c1ccc(F)cc1 | 7.06 | 159 | AUC(0-t) at 6 h [4]: 10.1 µM·h; Cmax [7]: 2.3 µM; concentration at 6 h [8]: 914 ng/g; Kp at 6 h [9]: 1.3; Activity [11]: 80%; Activity [12]: 12%; Activity [13]: 10%
COc1cc(/C=C2\N=C(N)N([C@H](C)c3ccc(F)cc3)C2=O)ccc1-n1cnc(C)c1 | 7.03 | 65 | 
COCCCNC1=N/C(=C\c2ccc(-n3cnc(C)c3)c(OC)c2)C(=O)N1[C@@H](C)c1ccc(F)cc1 | 6.54 | 70 | 
COC1=N/C(=C\c2ccc(-n3cnc(C)c3)c(OC)c2)C(=O)N1[C@@H](C)c1ccc(F)cc1 | 6.06 | 23 | 
COc1cc(/C=C2\N=C(N)N(Cc3ccc(F)cc3)C2=O)ccc1-n1cnc(C)c1 | 6.84 | 139 | 
COc1cc([C@H](O)C2CNC(=N)N([C@@H](C)c3ccc(F)cc3)C2=O)ccc1-n1cnc(C)c1 (some centres undefined) | < 4.70 |  | 
CCN1CCCC(c2ccc(F)cc2)N2C(=O)/C(=C/c3ccc(-n4cnc(C)c4)c(OC)c3)N=C12 (single isomer, unassigned; (-)) [listing 1 of 2 here] |  | 215 | 
CCNC1=N/C(=C\c2ccc(-n3cnc(C)c3)c(OC)c2)C(=O)N1[C@H](CCO)c1ccc(F)cc1 | 6.77 | 117 | 
CNC1=N/C(=C\c2ccc(-n3cnc(C)c3)c(OC)c2)C(=O)N1[C@@H](C)c1ccc(F)cc1 | 6.39 | 25 | 
COc1cc(/C=C2\N=C3NCCCC(c4ccc(F)cc4)N3C2=O)ccc1-n1cnc(C)c1 (racemic) | 6.30 | 40 | 
CCNC1=N/C(=C\c2ccc(-n3cnc(C)c3)c(OC)c2)C(=O)N1Cc1ccc(F)cc1 | 7.14 | 104 | 

SMILES | pIC50 [1] | Ratio [2] | further results
COc1cc(/C=C2\N=C(N3CCCCC3)N([C@@H](C)c3ccc(F)cc3)C2=O)ccc1-n1cnc(C)c1 | 6.02 | 21 | 
CCN1CCCC(c2ccc(F)cc2)N2C(=O)/C(=C/c3ccc(-n4cnc(C)c4)c(OC)c3)N=C12 (racemic) [listing 1 of 2 here] |  | 169 | 
COc1cc(Cc2c[nH]c(=N)n([C@@H](C)c3ccc(F)cc3)c2=O)ccc1-n1cnc(C)c1 | 6.35 |  | 
COCCNC1=N/C(=C\c2ccc(-n3cnc(C)c3)c(OC)c2)C(=O)N1[C@@H](C)c1ccc(F)cc1 | 6.52 | 66 | 
COc1cc(/C=C2\N=C(N)N([C@H](CO)c3ccc(F)cc3)C2=O)ccc1-n1cnc(C)c1 | 6.86 | 113 | 
CCN1CCCC(c2ccc(F)cc2)N2C(=O)/C(=C/c3ccc(-n4cnc(C)c4)c(OC)c3)N=C12 (racemic) [listing 2 of 2 here] | 6.93 |  | 
COc1cc(/C=C2\N=C(NCC3CC3)N([C@@H](C)c3ccc(F)cc3)C2=O)ccc1-n1cnc(C)c1 | 6.60 | 71 | 
COc1cc(/C=C2\N=C(N)N([C@H](CCO)c3ccc(F)cc3)C2=O)ccc1-n1cnc(C)c1 | 6.64 | 87 | 
CCNC1=N/C(=C\c2ccc(-n3cnc(C)c3)c(OC)c2)C(=O)N1[C@@H](C)c1ccc(F)cc1 | 6.66 | 97 | 
COc1cc(/C=C2\NC(=O)N([C@H](C)c3ccc(F)cc3)C2=O)ccc1-n1cnc(C)c1 | 5.46 |  | 
COc1cc(/C=C2\CCCN([C@@H](C)c3ccc(F)cc3)C2=O)ccc1-n1cnc(C)c1 |  |  | AUC(0-t) at 6 h [14]: 60.4 µM·h
COc1cc(/C=C2\N=C(N3CCCC3)N([C@@H](C)c3ccc(F)cc3)C2=O)ccc1-n1cnc(C)c1 | 6.17 | 32 | 
CCN1CCCC(c2ccc(F)cc2)N2C(=O)/C(=C/c3ccc(-n4cnc(C)c4)c(OC)c3)N=C12 (single isomer, unassigned; (-)) [listing 2 of 2 here] | 7.14 |  | AUC(0-t) at 6 h [4]: 16.9 µM·h; concentration at 6 h [8]: 275 ng/g; Kp at 6 h [9]: 0.3; Activity [15]: 8%; Cmax [16]: 4.2 µM
CCCCNC1=N/C(=C\c2ccc(-n3cnc(C)c3)c(OC)c2)C(=O)N1[C@@H](C)c1ccc(F)cc1 | 6.59 | 78 | 
COc1cc(/C=C2\NC(=O)N([C@@H](C)c3ccc(F)cc3)C2=O)ccc1-n1cnc(C)c1 | 6.79 | 141 | 
COc1cc(/C=C2\N=C(N)N([C@@H](C)c3ccc(F)cc3)C2=O)ccc1-n1cnc(C)c1 | 6.49 | 55 | 
COc1cc(/C=C2\N=C(NCCO)N([C@@H](C)c3ccc(F)cc3)C2=O)ccc1-n1cnc(C)c1 | 6.66 | 79 | 
CCN1CC(c2ccc(F)cc2)N2C(=O)/C(=C/c3ccc(-n4cnc(C)c4)c(OC)c3)N=C12 (single isomer, unassigned; (-)) | 7.25 | 159 | 
COc1cc(/C=C2\N=C(NCC3CC3)N([C@H](C)c3ccc(F)cc3)C2=O)ccc1-n1cnc(C)c1 | 6.80 | 68 | 
COc1cc(/C=c2/c(=O)n([C@@H](C)c3ccc(F)cc3)c3n2CCCN=3)ccc1-n1cnc(C)c1 | 5.15 |  | 
COc1cc(/C=C2/C(=O)N([C@@H](C)c3ccc(F)cc3)C(=N)NC2(C)C)ccc1-n1cnc(C)c1 | < 4.70 |  | 
